From ChEMBL document CHEMBL3352816, “Synthesis and antiproliferative activity of imidazo[2,1-b][1,3,4]thiadiazole derivatives” (Bioorg Med Chem Lett, 2014)
Calls of active or inactive are those of the source. No cut-off for these calls is given here.

How the values were obtained:
REH [1] = assay: Induction of apoptosis in human REH cells assessed as induction of ROS production at 1 uM after 60 mins by flow cytometric analysis (reference value: 0.09 %); assay type: functional
REH [2] = assay: Induction of apoptosis in human REH cells assessed as induction of ROS production at 500 nM after 10 mins by flow cytometric analysis (reference value: 0.33 %); assay type: functional
REH [3] = assay: Induction of apoptosis in human REH cells assessed as induction of ROS production at 1 uM after 10 mins by flow cytometric analysis (reference value: 0.33 %); assay type: functional
REH [4] = assay: Induction of apoptosis in human REH cells assessed as reduction of KU70 protein expression at 1 uM after 48 hrs by Western blot analysis; assay type: functional, cell-based
How it was run: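 Reh cells exposed 48 h to 500 nM or 1 µM, with DMSO-treated cells as control; cell lysates probed by western blot with specific primary antibodies against KU70, PARP1, caspases 3, 8 and 9, BID and FAS; tubulin shown as loading reference.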

REH [5] = assay: Induction of apoptosis in human REH cells assessed as PARP cleavage after 48 hrs by Western blot analysis; assay type: functional, cell-based
How it was run: (§1)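 Reh cell lysates were prepared after 48 h treatment at 500 nM and 1 µM, with DMSO-treated cells as control. Western blotting used primary antibodies against KU70, PARP1, caspase 3, BID, caspase 9, FAS and caspase 8, with tubulin also probed.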

REH [6] = assay: Induction of apoptosis in human REH cells assessed as change in caspase 9 expression at 1 uM after 48 hrs by Western blot analysis; assay type: functional, cell-based; how it was run: as §1
REH [7] = assay: Induction of apoptosis in human REH cells assessed as caspase 8 cleavage after 48 hrs by Western blot analysis; assay type: functional, cell-based; how it was run: as §1
[8] = Growth inhibition of human NSCLC cells; assay type: functional
[9] = Growth inhibition of human Leukemia cells; assay type: functional; conditions: Leukemia cell
[10] = Growth inhibition of human Colon cancer cells; assay type: functional; conditions: Cancer cell lines
[11] = Growth inhibition of human CNS cancer cells; assay type: functional; conditions: Cancer cell lines
[12] = Growth inhibition of human Melanoma cells; assay type: functional; conditions: Melanoma cell
K562 [13] = assay: Cytotoxicity against human K562 cells assessed as reduction in cell viability after 24 to 72 hrs by trypan blue exclusion assay; assay type: functional, cell-based
How it was run: (§2)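 Reh, K562 and Nalm6 leukemic cells were treated with 10, 50, 100 and 250 µM or with 0.1, 0.5, 1, 5 and 10 µM (compounds dissolved in DMSO). Viability was scored by trypan blue after 24, 48 and 72 h. DMSO-treated cells served as vehicle control.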

REH [14] = assay: Cytotoxicity against human REH cells assessed as reduction in cell viability at 0.1 to 10 uM by trypan blue exclusion assay; assay type: functional, cell-based; conditions: TDE = time-dependent effect; how it was run: as §2
K562 [15] = assay: Cytotoxicity against human K562 cells assessed as reduction in cell viability at 0.1 to 10 uM by trypan blue exclusion assay; assay type: functional, cell-based; conditions: TDE = time-dependent effect; how it was run: as §2
NALM-6 = assay: Cytotoxicity against human NALM6 cells assessed as reduction in cell viability at 0.1 to 10 uM by trypan blue exclusion assay; assay type: functional, cell-based; conditions: TDE = time-dependent effect; how it was run: as §2
REH [16] = assay: Cytotoxicity against human REH cells assessed as reduction in cell viability at 5 to 10 uM after 48 to 72 hrs by MTT assay; assay type: functional, cell-based
How it was run: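 MTT viability read-out in leukemic cells treated with 10, 50, 100 and 250 µM or with 0.1, 0.5, 1, 5 and 10 µM. Cells harvested after 48 and 72 h. Compounds dissolved in DMSO.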

REH [17] = assay: Cytotoxicity against human REH cells assessed as induction of cell death at 3 uM after 24 to 72 hrs by live-dead cell assay; assay type: functional, cell-based; conditions: in the assay text read “24 to 48 hrs” for “24 to 72 hrs”
How it was run: (§3)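 Reh leukemic and 293T human kidney epithelial cells were treated at 3 µM and compared by live-dead cell assay at 24 and 48 h.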

HEK293 [18] = assay: Cytotoxicity against HEK293 cells assessed as induction of cell death at 3 uM after 24 to 72 hrs by live-dead cell assay; assay type: cell-based; conditions: human, hek293, 3 µM; in the assay text read “24 to 48 hrs” for “24 to 72 hrs”; how it was run: as §3
REH [19] = assay: Cytotoxicity against human REH cells assessed as reduction in cell viability at 3 uM after 24 to 72 hrs by trypan blue exclusion assay; assay type: functional, cell-based
HEK293 [20] = assay: Cytotoxicity against HEK293 cells assessed as reduction in cell viability at 3 uM after 24 to 72 hrs by trypan blue exclusion assay; assay type: cell-based; conditions: human, hek293, 3 µM
REH [21] = assay: Cell cycle arrest in human REH cells assessed as accumulation at subG1 phase after 48 hrs using propidium iodide by FACS analysis; assay type: functional, cell-based
How it was run: (§4)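 Reh and Nalm6 cells exposed 48 h to 0.1, 0.5, 1 and 5 µM, harvested, stained with propidium iodide and analysed by flow cytometry. Gated fractions were sub G1, G1, S and G2. DMSO-treated cells served as vehicle control. Three independent experiments for Reh and two for Nalm6.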

REH [22] = assay: Cell cycle arrest in human REH cells assessed as reduction of cells in G2/M phase after 48 hrs using propidium iodide by FACS analysis; assay type: functional, cell-based; how it was run: as §4
[23] = Cell cycle arrest in human NALM6 cells assessed as accumulation at subG1 phase after 48 hrs using propidium iodide by FACS analysis; assay type: functional, cell-based; conditions: NALM-6; how it was run: as §4
[24] = Cell cycle arrest in human NALM6 cells assessed as reduction of cells in G1 phase after 48 hrs using propidium iodide by FACS analysis; assay type: functional, cell-based; conditions: NALM-6; how it was run: as §4
[25] = Cell cycle arrest in human NALM6 cells assessed as reduction of cells in S phase after 48 hrs using propidium iodide by FACS analysis; assay type: functional, cell-based; conditions: NALM-6; how it was run: as §4
REH [26] = assay: Induction of apoptosis in human REH cells assessed as early apoptotic cells at 1 uM after 48 hrs using annexin-v-FITC/propidium iodide by FACS analysis (reference value: 6.05 %); assay type: functional
REH [27] = assay: Induction of apoptosis in human REH cells assessed as viable cells at 1 uM after 48 hrs using annexin-v-FITC/propidium iodide by FACS analysis (reference value: 88.41 %); assay type: functional; conditions: read-out: Activity
REH [28] = assay: Induction of apoptosis in human REH cells assessed as loss of mitochondrial membrane potential at 1 uM after 48 hrs using Jc-1 staining by flow cytometric analysis; assay type: functional, cell-based
How it was run: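 Mitochondrial membrane potential in Reh cells after 48 h at 0.1, 0.5, 1 and 5 µM. Cells stained with JC-1 and analysed by flow cytometry as the ratio of red (aggregate) to green (monomer) fluorescent cells. 2,4-DNP-treated cells served as positive control.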

REH [29] = assay: Induction of apoptosis in human REH cells assessed as induction of ROS production at 1 uM after 10 mins by flow cytometric analysis (reference value: 0.09 %); assay type: functional
REH [30] = assay: Induction of apoptosis in human REH cells assessed as induction of ROS production at 1 uM after 15 mins by flow cytometric analysis (reference value: 0.09 %); assay type: functional
REH [31] = assay: Induction of apoptosis in human REH cells assessed as induction of ROS production at 1 uM after 30 mins by flow cytometric analysis (reference value: 0.09 %); assay type: functional

Compound: O=Cc1c(-c2ccc(Br)cc2)nc2sc(Cc3ccccc3)nn12
- Activity (REH [1]): 0.12%
- Activity (REH [2]): 0.86%
- Activity (REH [3]): 0.28%
- Activity (REH [4]): Active
- Activity (REH [5]): Dose-dependent effect
- Activity (REH [6]): inactive
- Activity (REH [7]): Active
- GI50 [8]: 4.2 µM
- LC50 (concentration killing 50% of cells) [8]: 95.5 µM
- TGI [8]: 30.2 µM
- GI50 [9]: 1.41 µM
- TGI [9]: 13.5 µM
- GI50 [10]: 2.2 µM
- TGI [10]: 10 µM
- CC50 ([10]; read-out: LC50 (the source's name)): 81.3 µM
- GI50 [11]: 2.2 µM
- LC50 [11]: 64.6 µM
- TGI [11]: 7.4 µM
- GI50 [12]: 3.2 µM
- LC50 [12]: 81.3 µM
- TGI [12]: 19.5 µM
- Activity (K562 [13]): Dose-dependent effect
- Activity (REH [14]): tde
- Activity (K562 [15]): tde
- Activity (NALM-6): tde
- Activity (REH [16]): Active
- Activity (REH [17]): Active
- Activity (HEK293 [18]): Non-toxic
- Activity (REH [19]): Active
- Activity (HEK293 [20]): Non-toxic
- Activity (REH [21]): Dose-dependent effect
- Activity (REH [22]): Dose-dependent effect
- Activity [23]: Dose-dependent effect
- Activity [24]: Dose-dependent effect
- Activity [25]: Dose-dependent effect
- Activity (REH [26]): 43.03%
- viability at 1 µM (REH [27]): 5.23%
- Activity (REH [28]): Dose-dependent effect
- Activity (REH [29]): 0.36%
- Activity (REH [30]): 0.09%
- Activity (REH [31]): 0.06%
